The list is not random: actives were taken first. Their share in the collection is about 3.2%.
PRMT1 FP inh: PRMT1 (human) inhibition, primary screen; Q99873; recombinant PRMT1, activity-based probe fluorescence polarization; inhibition, % at 2.79 µM; actives 1.3% (n = 370,000);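 active means inhibition above about 21% made by adding two undisclosed values, limit read from the data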
mABHD4 FP: ABHD4 (mouse) inhibition, primary FP screen; purified mABHD4, FP-Rh probe fluorescence polarization; Q8VD66; actives 0.54% (n = 370,000); inhibition, % at 8.92 µM;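 active means inhibition exceeding the mean over every tested compound plus 3 SD, cut at about 30% in these data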
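Assay system: mouse ABHD4 enzyme, wild type / Also added: fluorescent activity-based probe FP-Rh / Doses: single nominal dose of 8.92 µM, 0.89% DMSO final / Timing: 45 min compound pre-incubation plus 60 min probe step, 25 °C / Signal: FP readout, ex 525 nm / em 598 nm / Control set: S159A mutant/DMSO as 100%, compound-well median as 0%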
HTRA1 inh: inhibitors of human serine peptidase HTRA1. inhibition, % at 5.96 µM. actives 0.5% (n = 340,000). recombinant HTRA1, FP-rhodamine activity-based probe, fluorescence polarization. Q92743; in the data active means inhibition above about 36%
Target sequence (Q92743 whole entry, looked up): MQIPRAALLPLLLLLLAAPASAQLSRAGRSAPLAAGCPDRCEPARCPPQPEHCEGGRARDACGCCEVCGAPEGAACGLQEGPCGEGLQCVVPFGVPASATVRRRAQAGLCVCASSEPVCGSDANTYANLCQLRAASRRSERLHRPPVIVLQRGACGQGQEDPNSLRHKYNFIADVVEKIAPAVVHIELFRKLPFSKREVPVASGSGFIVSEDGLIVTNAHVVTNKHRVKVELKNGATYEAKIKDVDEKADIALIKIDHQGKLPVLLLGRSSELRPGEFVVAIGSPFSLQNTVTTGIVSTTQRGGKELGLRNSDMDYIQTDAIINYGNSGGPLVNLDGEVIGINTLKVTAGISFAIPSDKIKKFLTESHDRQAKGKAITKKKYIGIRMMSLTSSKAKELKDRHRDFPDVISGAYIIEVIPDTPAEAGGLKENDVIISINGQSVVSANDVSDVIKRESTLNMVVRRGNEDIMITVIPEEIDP
LEDGF integ inh: blocks HIV-1 LEDGF/p75-dependent DNA integration; TR-FRET IN-LEDGF/p75 DNA integration, Eu/Cy5; actives 0.64% (n = 370,000); inhibition, % at 3.7 µM;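 active means inhibition above the screen-wide mean plus 3 SD, cut at about 13% in these data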;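 further: signal is the Cy5 over europium emission ratio at 671 and 618 nm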
DAGLB inhibitor: blocks human DAGLB lipase activity | Q8NCG7 | HEK293T DAGLB membrane lysate, EnzChek fluorogenic substrate | inhibition, % at 5.17 µM | actives 0.059% (n = 340,000); in the data active means inhibition above about 34%
rCAG binder: binds r(CAG) RNA repeats. r(CAG) RNA repeat, TO-PRO-1 dye displacement fluorescence. inhibition, % at 3 µM. actives 1.3% (n = 370,000);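 active means inhibition above the plate cutoff, the mean of all test compounds on that plate plus 3 SD, cut at about 35% in these data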;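 further: higher means more dye released from RNA so lower well fluorescence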
rCAG bind conf: r(CAG) RNA repeat binding, confirmation; shares compounds with rCAG binder; TO-PRO-1 dye displacement fluorescence; inhibition, % at 3 µM; actives 70% (n = 4,300);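 active means inhibition above a per-plate cutoff, the mean inhibition of sample wells plus 3 SD, cut at about 35% in these data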;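 further: loss of TO-PRO-1 fluorescence as compound displaces dye from 1x1 AA loop RNA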
dCAG dye counter: counter-screen for rCAG RNA binders: DNA CAG dye complex inhibitors. inhibition, % at 3 µM. actives 94% (n = 4,300). shares compounds with rCAG binder. d(CAG) DNA oligo TO-PRO-1 dye displacement, fluorescence. AID 652068;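 active means inhibition above its plate's cutoff, the mean test-well inhibition plus 3 SD, cut at about 4.8% in these data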;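 further: hits displace the dye from DNA and so lower well fluorescence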
dCAG dye DR: disrupts DNA CAG TO-PRO-1 complex in dose response; shares compounds with rCAG binder; DNA CAG/GTC duplex TO-PRO-1 dye displacement fluorescence; IC50, µM; actives 20% (n = 250); AID 686960; in the data active means IC50 below about 10 µM
Of the large screens only hits and unclear results are named; the others gave an inactive call (follow-up assays come after a bar, where shown).

CN(c1ccccc1)S(=O)(=O)c1ccc(C(=O)N2CCCC2)cc1	none
O=c1[nH]c(CSc2nc3ccccc3s2)nc2cc(Cl)ccc12	none (no result: HTRA1 inh, DAGLB inhibitor)
CC1(C)CCC(C)(C)c2cc(NC(=O)c3ccc(C(=O)O)cc3)ccc21	rCAG binder 53.4 (no result: HTRA1 inh, DAGLB inhibitor) | rCAG bind conf 36.3 | dCAG dye counter 7.5
COc1ccc(-c2csc(NC(=O)c3ccccc3NS(=O)(=O)c3ccc(C)cc3)n2)cc1	rCAG binder 85 | rCAG bind conf 95 | dCAG dye counter 82
Cc1ccccc1S(=O)(=O)N1C(c2ccc(Cl)c(Cl)c2)CC=C(C(=O)O)C1c1cccc(Br)c1 (stereo unspecified)	rCAG binder 86 (no result: HTRA1 inh, DAGLB inhibitor) | rCAG bind conf 85 | dCAG dye counter 57
O=S(=O)(Cc1ccccc1)N1CCN(c2ncccn2)CC1	none
Cc1cc(Cl)ccc1Oc1ccccc1C(=O)CC#N	rCAG binder 38.3 | rCAG bind conf inactive | dCAG dye counter 7.6
O=C(NC(=S)Nc1ccc(S(=O)(=O)Nc2nccs2)cc1)c1ccc(F)cc1	rCAG binder 53 | rCAG bind conf 38 | dCAG dye counter 14
O=C(Nc1ccc(S(=O)(=O)NC2=NCCCCC2)cc1)c1ccc([N+](=O)[O-])s1	none
O=C(COc1ccccc1/C=C1\SC(=O)NC1=O)Nc1ccc(F)cc1	rCAG binder 52 | rCAG bind conf 45 | dCAG dye counter 16
COc1ccc(C2=NN(c3nc4ccccc4s3)C(=O)/C2=C\N(C)C)cc1	rCAG binder 46 | rCAG bind conf 38 | dCAG dye counter 13
CC(NC(=O)C12CC3(C)CC(C)(CC(C)(C3)C1)C2)C(=O)O (stereo unspecified)	none
O=C(N/N=C/c1ccc([N+](=O)[O-])o1)C1CCCC1	none
CCn1c(C)nc2cc(C(=O)NNC(=S)Nc3ccc(Cl)cc3Cl)ccc21	rCAG binder 57.8 | rCAG bind conf 48.9 | dCAG dye counter 16.3
COc1ccc(CN2C(=O)c3cccnc3C2=O)cc1S(=O)(=O)NCc1ccc(C)cc1	none
O=C(O)c1ccccc1SC1CC(=O)N(C2CCCCC2)C1=O (stereo unspecified)	none (no result: PRMT1 FP inh, mABHD4 FP, LEDGF integ inh, rCAG binder)
Cc1ccc(C)c(C(O)c2ncc(-c3ccccc3)[nH]2)c1 (stereo unspecified)	none (no result: HTRA1 inh, DAGLB inhibitor)
CC1(C(=O)NS(=O)(=O)c2cccc(F)c2)CCN1C(=O)C1(c2ccc(Cl)cc2)CCC1 (stereo unspecified)	rCAG binder 42 (no result: HTRA1 inh, DAGLB inhibitor) | rCAG bind conf inactive | dCAG dye counter 6.7
COc1ccccc1CCC(=O)Nc1ccc(S(=O)(=O)Nc2nccs2)cc1	rCAG binder 37 | rCAG bind conf inactive | dCAG dye counter 9.2
Cc1c(CCC(=O)O)c(=O)oc2cc3occ(-c4ccc(Br)cc4)c3cc12	rCAG binder 36.9 | rCAG bind conf 62.5 | dCAG dye counter 23.7
CC(Oc1ccc(Cl)cc1)C(=O)Nc1nccs1 (stereo unspecified)	none
Cc1cccc(C(=O)Nc2sc3c(c2C(=O)O)CCCC3)c1	rCAG binder 40.9 | rCAG bind conf inactive | dCAG dye counter 9.3
Cc1ccc(NC(=S)NNC(=O)c2ccc(N3CCOCC3)c([N+](=O)[O-])c2)cc1Cl	rCAG binder 79.8 | rCAG bind conf 84.0 | dCAG dye counter 46.1
C(=N\Nc1nc2ccccc2s1)/c1cccs1	none
CCOc1ccc(CCNC(=O)CS(=O)Cc2nc(-c3ccc(C)cc3)oc2C)cc1OCC (stereo unspecified)	none
CC(/C=C1\SC(=S)N(NC(=O)c2cccc(O)c2)C1=O)=C\c1ccccc1	rCAG binder 40 | rCAG bind conf inactive | dCAG dye counter 12
COc1ccc(CCN2C(=O)CC(Cc3ccc(C)cc3)C2=O)cc1OC (stereo unspecified)	none
CNc1nc(C)c(C#N)cc1C(C)=O	none
O=C(Nc1cc(C(=O)Nc2ccccc2C(=O)O)cc(C(=O)Nc2ccccc2C(=O)O)c1)c1ccccc1	rCAG binder 76.8 | rCAG bind conf 86.0 | dCAG dye counter 60.9
CCOC(=O)c1c(-c2ccc(C)cc2)csc1NC(=O)/C(C#N)=C/c1ccc(O)c(OC)c1	rCAG binder 37.3 | rCAG bind conf 73.8 | dCAG dye counter 48.3
CCSc1nnc(NC(=O)Nc2cccc(C)c2)s1	rCAG binder 56.3 | rCAG bind conf inactive | dCAG dye counter 16.6
O=C(CCN1C(=O)S/C(=C\c2ccc(F)cc2)C1=O)Nc1ccc(C(=O)O)c(O)c1	rCAG binder 68.5 | rCAG bind conf 43.2 | dCAG dye counter 11.4
COc1ccc(C(=O)Oc2coc(CSc3nnc(NC(=O)c4cccs4)s3)cc2=O)cc1	rCAG binder 35 | rCAG bind conf 52 | dCAG dye counter 16
O=C(C1=C(O)C(=O)N(CCc2ccccc2)C1c1ccncc1)c1cc2ccccc2o1 (stereo unspecified)	none
O=C(NNC(=S)Nc1ccc(Cl)c(Cl)c1)c1cccc([N+](=O)[O-])c1	rCAG binder 78.9 (no result: HTRA1 inh, DAGLB inhibitor) | rCAG bind conf 78.9 | dCAG dye counter 33.1
Cc1ccccc1S(=O)(=O)N1[C@@H](c2ccccc2)C(C(=O)O)=CC[C@H]1c1ccc(Cl)cc1	rCAG binder 65 | rCAG bind conf 74 | dCAG dye counter 36
O=C(CSc1nnc(COc2ccc(Cl)cc2Cl)o1)Nc1ccccn1	none
CC1CCN(C(=O)COC(=O)c2ccc(N3CCCC3=O)cc2)CC1	none
Cc1c([N+](=O)[O-])cc(N2C(=O)C=CC2=O)cc1[N+](=O)[O-]	none (no result: PRMT1 FP inh, mABHD4 FP, LEDGF integ inh, rCAG binder)
Cc1ccc(C(=O)Nc2ccc(S(=O)(=O)Nc3cnc4ccccc4n3)cc2)cc1	rCAG binder 42.6 | rCAG bind conf inactive | dCAG dye counter 11.8
